Test results taken from publication PMC10790741 (Journal of Pharmacy & Bioallied Sciences, 2023).
Entries after “also recorded” stand apart in the source; their conditions may differ.

Tested on: male albino mice
Test: Neurotoxicity, rotarod test
Type: in vivo
Settings: 0.5 and 4 h
Outline: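 Male albino mice (25–30 g) were trained on a rotating rod (3.2 cm outer diameter, 10 rpm). Test compound was given at 30, 100 and 300 mg/kg, and mice were checked at 0.5 and 4 h. Neurotoxicity was failure to keep balance on the rod for 1 min, across three trials. The toxic dose was the dose at which 50% of animals fell.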

Structure (SMILES)	Neurotoxicity (result in words)
COc1ccc2ccc(C(/C=C/c3c[nH]c4ccccc34)N3C=CC(C(=O)O)C=C3)cc2c1 (centres unmarked) [5g, (E)-1-(3-(1H-indol-3-yl)-1-(7-methoxynaphthalen-2-yl)allyl)-1,4-dihydropyridine-4-carboxylic acid]	neurotoxic; also recorded: motor impairing
Cc1ccc2ccc(C(/C=C/c3c[nH]c4ccccc34)N3C=CC(C(=O)O)C=C3)cc2c1 (centres unmarked) [5i, (E)-1-(3-(1H-indol-3-yl)-1-(7-methylnaphthalen-2-yl)allyl)-1,4-dihydropyridine-4-carboxylic acid]	neurotoxic
